According to paper PMC10114714 (ACS Bio & Med Chem Au, 2021):
Entries after “also recorded” stand apart in the source; their conditions may differ. Values belong to the compound of their own block, whether it stands above or below them.

Key:
human mGlu5 [1] = molecular target: T1, human mGlu5 (Homo sapiens, UniProt P41594); assay: Calcium fluorescence triple-add assay, mGlu5 PAM mode; format: cell-based
human mGlu5 [2] = molecular target: T1, human mGlu5; assay: cell-based
[3] = Intrinsic clearance in liver microsomes, human; format: in vitro ADME; conditions: pH 7.4
[4] = Rat IV and PO pharmacokinetics; format: in vivo
Outline: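 Plasma pharmacokinetics with IV dosing at 0.20 mg/kg and PO dosing at 10 mg/kg. Read-outs are Cmax, tmax, AUCinf, t1/2 and oral bioavailability F.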

[5] = Intrinsic clearance in liver microsomes, rat; format: in vitro ADME; conditions: pH 7.4
[6] = Rat IV plasma/brain level; format: in vivo; conditions: male, Sprague-Dawley, brain and plasma, 0.2 mg/kg
[7] = Plasma protein binding, rat; format: in vitro ADME; conditions: pH 7.4
mGlu1–4,7,8 = assay: Functional selectivity over the other mGlu receptors; format: cell-based
[8] = Plasma protein binding, human; format: in vitro ADME; conditions: pH 7.4
rat mGlu5 = rat mGlu5 (Rattus norvegicus, UniProt P31424); assay: [3H]methoxyPEPy radioligand competition binding; conditions: for displacement of [3H]methoxyPEPy radioligand binding: concentrations up to 100 μM, in words
Chain of rat mGlu5 (P31424 21-1203): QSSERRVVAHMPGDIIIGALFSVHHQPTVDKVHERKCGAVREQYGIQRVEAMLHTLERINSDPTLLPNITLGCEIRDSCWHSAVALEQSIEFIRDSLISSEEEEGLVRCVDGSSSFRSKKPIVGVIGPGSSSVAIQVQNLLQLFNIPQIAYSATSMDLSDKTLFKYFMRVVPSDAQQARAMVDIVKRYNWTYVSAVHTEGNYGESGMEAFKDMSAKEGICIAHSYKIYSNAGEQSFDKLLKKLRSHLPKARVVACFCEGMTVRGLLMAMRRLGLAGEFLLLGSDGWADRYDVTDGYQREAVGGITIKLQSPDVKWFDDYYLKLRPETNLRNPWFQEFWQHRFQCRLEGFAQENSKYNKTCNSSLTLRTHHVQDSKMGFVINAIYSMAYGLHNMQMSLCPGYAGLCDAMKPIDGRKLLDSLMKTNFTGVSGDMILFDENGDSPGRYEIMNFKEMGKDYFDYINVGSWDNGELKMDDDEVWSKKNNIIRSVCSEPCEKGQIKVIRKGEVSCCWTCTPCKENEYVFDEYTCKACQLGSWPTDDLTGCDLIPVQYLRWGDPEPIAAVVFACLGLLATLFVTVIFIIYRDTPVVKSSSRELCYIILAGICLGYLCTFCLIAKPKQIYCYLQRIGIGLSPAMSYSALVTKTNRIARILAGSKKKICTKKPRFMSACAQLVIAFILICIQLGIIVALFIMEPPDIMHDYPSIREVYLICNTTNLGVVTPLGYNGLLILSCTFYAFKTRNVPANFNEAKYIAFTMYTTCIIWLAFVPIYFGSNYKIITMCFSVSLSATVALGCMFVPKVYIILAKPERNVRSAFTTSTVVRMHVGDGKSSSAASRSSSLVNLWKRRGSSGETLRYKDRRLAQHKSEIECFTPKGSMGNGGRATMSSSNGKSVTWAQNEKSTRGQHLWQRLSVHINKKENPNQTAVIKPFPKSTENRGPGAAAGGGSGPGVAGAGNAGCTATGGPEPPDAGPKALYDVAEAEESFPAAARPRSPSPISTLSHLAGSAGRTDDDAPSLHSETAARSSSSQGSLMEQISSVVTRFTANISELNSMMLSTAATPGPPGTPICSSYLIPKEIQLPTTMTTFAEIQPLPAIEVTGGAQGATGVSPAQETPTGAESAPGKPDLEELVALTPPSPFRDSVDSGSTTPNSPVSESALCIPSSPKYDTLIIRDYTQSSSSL

[9] = test system: amphetamine-induced hyperlocomotion; assay: Reversal of amphetamine-induced hyperlocomotion; format: in vivo; conditions: rat
Outline: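 Male Sprague–Dawley rats, n = 7-8 per group. Test compound is given i.p. at 30 or 60 mg/kg in 10% Tween 80 in H2O, 30 min before amphetamine at 0.75 mg/kg s.c. Locomotion is compared with a vehicle/amphetamine control group.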

[10] = Brain homogenate binding, rat; format: in vitro ADME; conditions: pH 7.4, Rat fu,b
marble burying = assay: Marble burying assay; format: in vivo, mouse; conditions: male CD-1 mice, 30 mg/kg i.p., in words
[11] = Plasma protein binding, mouse; format: in vitro ADME; conditions: pH 7.4
[12] = Intrinsic clearance in liver microsomes, mouse; format: in vitro ADME; conditions: pH 7.4
[13] = Mouse IV and PO pharmacokinetics; format: in vivo
[14] = male, Sprague-Dawley, plasma, iv, 0.2 mg/kg
[15] = male, Sprague-Dawley, plasma, po, 10 mg/kg

T1 sequence (P41594 21-1212): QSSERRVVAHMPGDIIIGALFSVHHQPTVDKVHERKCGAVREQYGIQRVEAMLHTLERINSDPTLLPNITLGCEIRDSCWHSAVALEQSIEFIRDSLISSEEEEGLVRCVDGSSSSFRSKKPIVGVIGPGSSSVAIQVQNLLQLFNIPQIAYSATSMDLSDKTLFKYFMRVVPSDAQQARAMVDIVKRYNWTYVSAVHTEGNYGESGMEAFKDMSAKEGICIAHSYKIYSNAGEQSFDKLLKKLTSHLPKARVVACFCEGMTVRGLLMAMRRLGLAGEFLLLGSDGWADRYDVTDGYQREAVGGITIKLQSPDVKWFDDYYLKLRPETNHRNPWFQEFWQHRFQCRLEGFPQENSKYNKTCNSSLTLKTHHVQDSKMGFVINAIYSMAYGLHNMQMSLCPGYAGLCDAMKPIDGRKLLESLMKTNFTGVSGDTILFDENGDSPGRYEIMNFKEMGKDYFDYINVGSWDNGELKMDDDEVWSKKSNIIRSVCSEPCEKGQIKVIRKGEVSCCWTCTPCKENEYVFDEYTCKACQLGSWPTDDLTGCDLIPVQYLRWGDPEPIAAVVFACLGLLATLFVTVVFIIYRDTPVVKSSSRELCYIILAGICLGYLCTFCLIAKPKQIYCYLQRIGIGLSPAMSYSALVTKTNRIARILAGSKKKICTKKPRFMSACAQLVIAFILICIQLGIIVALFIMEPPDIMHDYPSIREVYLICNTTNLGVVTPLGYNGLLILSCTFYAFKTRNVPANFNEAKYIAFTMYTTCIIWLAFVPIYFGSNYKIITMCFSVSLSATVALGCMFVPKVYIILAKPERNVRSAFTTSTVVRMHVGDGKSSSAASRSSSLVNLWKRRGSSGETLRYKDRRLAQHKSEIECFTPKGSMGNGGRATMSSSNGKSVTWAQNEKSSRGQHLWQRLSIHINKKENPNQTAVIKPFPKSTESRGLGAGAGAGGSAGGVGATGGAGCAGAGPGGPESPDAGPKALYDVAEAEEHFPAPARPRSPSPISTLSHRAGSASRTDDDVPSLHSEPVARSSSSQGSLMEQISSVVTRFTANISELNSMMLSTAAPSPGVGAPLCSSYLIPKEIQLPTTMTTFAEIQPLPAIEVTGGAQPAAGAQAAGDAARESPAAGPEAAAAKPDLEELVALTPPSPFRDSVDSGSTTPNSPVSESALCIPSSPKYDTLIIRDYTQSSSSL

Compound: Cc1ccc(Cc2cc(C(=O)NCc3ccc(F)cn3)nc3ccsc23)cn1 [Compound 27]
IC50 (human mGlu5 [2]): > 30000 nM

Compound: Cc1ccc(Oc2cc(C(=O)NCc3ccc(F)cn3)nc3ccsc23)cn1 [Compound 17a, N-((5-Fluoropyridin-2-yl)methyl)-7-((6-methylpyridin-3-yl)oxy)thieno[3,2-b]pyridine-5-carboxamide]
CLint scaled at 1 µM [3]: 173 mL/min/kg
F (%) ([4]; PO 10 mg/kg, 10 mg/kg): 8.22%
Vd [4, 14]: 2.2 L/kg
clearance [4, 14]: 36.9 mL/min/kg
half-life [4, 14]: 82.2 min
AUC(0-inf) [4, 15]: 371 ng·h/mL
Cmax [4, 15]: 152 ng/mL
Tmax [4, 15]: 30 min
CLint scaled at 1 µM [5]: 152 mL/min/kg
Kp at 0.25 h [6]: 0.83
Kp uu at 0.25 h [6]: 0.52
fraction unbound at 6 h, 5 µM [7]: 0.048
functional activity at mGlu1–4,7,8 (mGlu1–4,7,8): > 30 µM
EC50 (human mGlu5 [1]; hmGlu5 EC50 (μM), Table 2): 0.52 µM
fold improvement in potency in comparison to hit compound 12 (human mGlu5 [1]; mGlu5 PAM EC50): 5 fold
fraction unbound at 6 h, 5 µM [8]: 0.056
Ki (rat mGlu5): > 10000 nM
displacement of [3H]methoxyPEPy radioligand binding (rat mGlu5): weak binding
reversal of AHL ([9]; 60 mg/kg i.p., 30 min prior to 0.75 mg/kg s.c. amphetamine): ~30%
reversal of amphetamine-induced hyperlocomotion ([9]; 30 or 60 mg/kg i.p., in words): reversed amphetamine-induced hyperlocomotion; also recorded: Dose-dependent reversal
fraction unbound at 6 h, 1 µM [10]: 0.03

Compound: Cc1ccc(Nc2cc(C(=O)NCc3ccc(F)cn3)nc3ccsc23)cn1 [Compound 26]
IC50 (human mGlu5 [2]): > 30000 nM

Second part, led by results:

mGlu5 PAM activity (human mGlu5 [1]; in words): complete loss of activity
Compound: Cc1ccc(Oc2ccnc(C(=O)NCc3ccc(F)cn3)c2)cn1 [Compound 21d]

IC50 (human mGlu5 [2]): 203 nM
Compound: Cc1ccncc1Oc1cc(C(=O)NCc2ccc(F)cn2)nc2ccsc12 [Compound 28b]

IC50 (human mGlu5 [2]): 1900 nM
Compound: Cc1ccc(Oc2cc(C(=O)NCc3ccc(F)cn3)nc3ccsc23)nc1 [Compound 28e]

IC50 (human mGlu5 [2]): 260 nM
Compound: Cc1cncc(Oc2cc(C(=O)NCc3ccc(F)cn3)nc3ccsc23)c1 [Compound 28a]

IC50 (human mGlu5 [2]): > 30000 nM
Compound: Cc1ncccc1Oc1cc(C(=O)NCc2ccc(F)cn2)nc2ccsc12 [Compound 28c]

CLint scaled at 1 µM [3]: 47 mL/min/kg
fraction unbound at 6 h, 5 µM [11]: 0.062
CLint scaled at 1 µM [5]: 314 mL/min/kg
CLint scaled at 1 µM [12]: 970 mL/min/kg
fraction unbound at 6 h, 5 µM [7]: 0.115
fraction unbound at 6 h, 5 µM [8]: 0.068
drug in blood following PO administration ([13]; PO 10 mg/kg, in words): no measurable drug in blood
Vd ([13]; plasma, iv, 1 mg/kg): 8.2 L/kg
clearance ([13]; plasma, iv, 1 mg/kg): 141 mL/min/kg
half-life ([13]; plasma, iv, 1 mg/kg): 41.4 min
Ki (rat mGlu5): 160 nM
displacement of [3H]methoxyPEPy radioligand binding (rat mGlu5): full displacement of radioligand binding
fraction unbound at 6 h, 1 µM [10]: 0.035
Compound: O=C(NCc1ccc(F)cn1)c1cc(Oc2cccnc2)c2sccc2n1 [Compound 28d, N-((5-fluoropyridin-2-yl)methyl)-7-(pyridin-3-yloxy)thieno[3,2-b]pyridine-5-carboxamide]
marble burying (marble burying): anxiolytic activity; also recorded: significant reduction in marble burying; also recorded: Inhibition of marble burying
functional activity at mGlu1–4,7,8 (mGlu1–4,7,8): > 30 µM
